Reference: ChEMBL document CHEMBL1125497, “Synthesis and anticonvulsant activity of enaminones” (J Med Chem, 1992)

Legend:
[1] = Anticonvulsant activity administered intraperitoneally in CF1 mice is the ability to protect the mice from MES(maximal electroshock seizure).; type: functional; settings: Mus musculus, ip
[2] = (§1) Dose producing neurotoxic effects in 50% of the CF1 mice after intraperitoneal administration.; type: functional; settings: Mus musculus, ip; read-out: ED50 (the source's name)
How it was run: (§2)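 Phase II quantification in CF1 male mice (ca. 24–34 g), dosing ip or po in 0.5% methylcellulose suspension. ED50 is protection from tonic hind limb extension in MES. TD50 is rotorod neurotoxicity. Both were read at time of peak effect and derived by Litchfield–Wilcoxon with 95% confidence limits.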

[3] = Antiepileptic activity in male CF1 mice 30 min after administration measured in subcutaneous pentylenetetrazole (scMet) test at a dose of 300 mg/kg (no. of animals treated /protected); activity value is 0/1; type: functional, Mus musculus
[4] = Antiepileptic activity in male CF1 mice 30 min after administration measured in subcutaneous pentylenetetrazole (scMet) test at a dose of 100 mg/kg (no. of animals treated /protected); activity value is 0/1; type: functional, Mus musculus
[5] = Antiepileptic activity in male CF1 mice 4 hr after administration measured in maximum electroshock seizure(MES) test at a dose of 100 mg/kg (no. of animals treated /protected); activity value is 0/3; type: functional, Mus musculus
[6] = Antiepileptic activity in male CF1 mice 4 hr after administration measured in maximum electroshock seizure(MES) test at a dose of 300 mg/kg (no. of animals treated /protected); activity value is 0/1; type: functional, Mus musculus
[7] = Antiepileptic activity in male CF1 mice 30 min after administration measured in maximum electroshock seizure(MES) test at a dose of 100 mg/kg (no. of animals treated /protected); activity value is 2/3; type: functional, Mus musculus
[8] = Antiepileptic activity in male CF1 mice 30 min after administration measured in maximum electroshock seizure(MES) test at a dose of 300 mg/kg (no. of animals treated /protected); activity value is 1/1; type: functional, Mus musculus
[9] = Antiepileptic activity in male CF1 mice 30 min after administration measured in neurological toxicity (Tox) test at a dose of 100 mg/kg (no. of animals treated /protected); activity value is 0/8; type: functional, Mus musculus
[10] = Time of peak anticonvulsant effect in CF1 mice; type: functional, Mus musculus
How it was run: (§3)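 Male CF1 mice (ca. 24–34 g), compound in 0.5% methylcellulose suspension given ip or po; time (h) at which MES protection (against tonic hind limb extension) peaked was recorded and used for ED50 determination.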

[11] = Time of peak neurotoxic effect in CF1 mice; type: ADME; settings: mouse, in vivo
How it was run: (§4)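 Male CF1 mice (ca. 24–34 g), compound ip in 0.5% methylcellulose suspension; neurological deficit assessed by rotorod test, time (h) of peak neurotoxic effect recorded for TD50 determination.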

[12] = Antiepileptic activity in male CF1 mice 4 hr after administration measured in neurological toxicity (Tox) test at a dose of 100 mg/kg (no. of animals treated /protected); activity value is 0/4; type: functional, Mus musculus
[13] = Antiepileptic activity in male CF1 mice 4 hr after administration measured in neurological toxicity (Tox) test at a dose of 300 mg/kg (no. of animals treated /protected); activity value is 0/2; type: functional, Mus musculus
[14] = Antiepileptic activity in male CF1 mice 4 hr after administration measured in subcutaneous pentylenetetrazole (scMet) test at a dose of 100 mg/kg (no. of animals treated /protected); activity value is 0/1; type: functional, Mus musculus
[15] = Antiepileptic activity in male CF1 mice 4 hr after administration measured in subcutaneous pentylenetetrazole (scMet) test at a dose of 300 mg/kg (no. of animals treated /protected); activity value is 0/1; type: functional, Mus musculus
[16] = Dose at which anticonvulsant activity was observed in mice; type: functional, Mus musculus
[17] = Antiepileptic activity in male CF1 mice 30 min after administration measured in neurological toxicity (Tox) test at a dose of 300 mg/kg (no. of animals treated /protected); activity value is 0/4; type: functional, Mus musculus
[18] = Protective index was measured as TD50/ED50; type: ADME; settings: read-out: PI
[19] = Oral dose producing neurotoxic effects in 50% of rats; type: ADME, organism-based; settings: rat, in vivo
How it was run: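 Phase VI screen in male Sprague-Dawley rats dosed orally. MES protection and rotorod toxicity were scored as animals responding over animals tested at 0.25, 0.5, 1, 2 and 4 h.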

[20] = Antiepileptic activity in male CF1 mice 4 hr after administration measured in subcutaneous pentylenetetrazole (scMet) test at a dose of 100 mg/kg; activity value is 0/1; type: functional, Mus musculus
[21] = Antiepileptic activity in male CF1 mice 30 min after administration measured in maximum electroshock seizure(MES) test at a dose of 300 mg/kg (no. of animals treated /protected); activity value is 0/1; type: functional, Mus musculus
[22] = Antiepileptic activity in male CF1 mice 4 hr after administration measured in maximum electroshock seizure(MES) test at a dose of 300 mg/kg (no. of animals treated /protected); activity value is 1/1; type: functional, Mus musculus
[23] = Antiepileptic activity in male CF1 mice 4 hr after administration measured in subcutaneous pentylenetetrazole (scMet) test at a dose of 300 mg/kg; activity value is 0/1; type: functional, Mus musculus
[24] = as §1; type: ADME; settings: CF1, mouse, in vivo, ip; how it was run: as §2
[25] = Antiepileptic activity in male CF1 mice 30 min after administration measured in neurological toxicity (Tox) test at a dose of 300 mg/kg (no. of animals treated /protected); activity value is 1/4; type: functional, Mus musculus
[26] = Antiepileptic activity in male CF1 mice 30 min after administration measured in maximum electroshock seizure(MES) test at a dose of 100 mg/kg (no. of animals treated /protected); activity value is 1/3; type: functional, Mus musculus
Rattus norvegicus [27] = experiment: Dose reducing the seizure severity in rat cornea 1 hr after peroral administration; type: functional; settings: po
How it was run: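 Same corneal-kindled Sprague-Dawley rat procedure with the drug given po. Vehicles: 0.5% methylcellulose, 0.9% NaCl or corn oil. Single shock at the time of peak effect, scored on the modified Racine scale. ED50 by Litchfield-Wilcoxon, taken as the dose that reduced seizure severity by 50%.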

[28] = Dose elevating electroshock induced seizure by 20% in CF1 mice after ip administration.; type: functional, Mus musculus
How it was run: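 In CF1 male mice (ca. 24–34 g), compound was given ip in 0.5% methylcellulose. The current giving hind limb extension in 50% of mice was found by the up-and-down method, with 15–25 mice per group and a vehicle control group run with each experimental group. At least three doses were tested. The dose raising threshold current by 20% was taken from a plot of dose against % threshold increase.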

[29] = Dose protecting 50% of the mice from tonic hind limb extension at the time of […] after ip administration.; type: functional; settings: Mus musculus, Hindlimb; how it was run: as §2
[30] = Dose showing neurotoxicity in 50% of the at the time of peak neurotoxic effect in CF1 MICE after ip administration.; type: toxicity, organism-based; settings: CF1, mouse, in vivo
How it was run: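 CF1 male mice (ca. 24–34 g), dosed ip in 0.5% methylcellulose suspension. Neurotoxicity measured by the rotorod test at the time of peak neurotoxic effect. TD50 and confidence limits by the Litchfield-Wilcoxon method.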

[31] = Time of peak anticonvulsant effect in CF1 MICE after ip administration.; type: functional, Mus musculus; how it was run: as §3
[32] = Time of peak neurotoxic effect in CF1 MICE after ip administration.; type: ADME, organism-based; settings: mouse, in vivo; how it was run: as §4
Rattus norvegicus [33] = experiment: Average seizure score for the rat cornea 0.5 hr after intraperitoneal administration of 15 mg/Kg of compound; type: functional
How it was run: (§5)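 Sprague-Dawley rats (85–95 g initial weight) kindled by corneal stimulation (4 s, 8 mA) twice daily for 5 to 6 days, then once daily until 10 consecutive stage 5 seizures. Butacaine sulfate 1% applied to the cornea as a topical anaesthetic. After a vehicle shock and a 2-day shock-free period, drug given ip, then a single shock at the time of peak effect. Scored on the modified Racine scale (0–5).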

Rattus norvegicus [34] = experiment: Average seizure score for the rat cornea 0.5 hr after intraperitoneal administration of 20 mg/Kg of compound; type: functional; how it was run: as §5
Rattus norvegicus [35] = experiment: Average seizure score for the rat cornea 0.5 hr after intraperitoneal administration of 0 mg/Kg of compound; type: functional; how it was run: as §5
Rattus norvegicus [36] = experiment: Average seizure score for the rat cornea 0.5 hr after intraperitoneal administration of 30 mg/Kg of compound; type: functional; how it was run: as §5
Rattus norvegicus [37] = experiment: Intraperitoneal dose (0 mg/Kg) reducing rat corneal kindling 0.5 hr after administration.; type: functional; how it was run: as §5
Rattus norvegicus [38] = experiment: Intraperitoneal dose (15 mg/Kg) reducing rat corneal kindling 0.5 hr after administration.; type: functional; how it was run: as §5
Rattus norvegicus [39] = experiment: Intraperitoneal dose (20 mg/Kg) reducing rat corneal kindling 0.5 hr after administration.; type: functional; how it was run: as §5
Rattus norvegicus [40] = experiment: Intraperitoneal dose (25 mg/Kg) reducing rat corneal kindling 0.5 hr after administration.; type: functional; how it was run: as §5
Rattus norvegicus [41] = experiment: Intraperitoneal dose (30 mg/Kg) reducing rat corneal kindling 0.5 hr after administration.; type: functional; how it was run: as §5
Rattus norvegicus [42] = experiment: Dose reducing the seizure severity in rat cornea 0.5 hr after peroral administration.; type: functional; settings: po
How it was run: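 Sprague-Dawley rats (85–95 g initial) were kindled with 4 s, 8 mA corneal stimulations (butacaine anesthesia) to 10 consecutive stage 5 seizures. After a vehicle shock and a 2-day shock-free period, test drug was given ip or po and a single shock applied at time of peak effect. Seizures were scored on a modified Racine 0–5 scale. ED50 is the dose reducing severity by 50% (Litchfield–Wilcoxon).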

Row | SMILES | Activity [3] | Activity [4] | Activity [5] | Activity [6] | Activity [8] | Activity [9] | TPE [10] | TPE [11] | Activity [12] | Activity [13] | Activity [15] | Dose [16] | Activity [17] | other results
1 | CC1(C)CC(O)=C/C(=N\c2ccccc2)C1 | 0 | 0 | 0 | 0 | 1 | 0 | 0.5 | 0.5 | 0 | 0 | 0 | <=100 mg kg-1 | 0 | ED50 [1]: 109 mg/kg; TD50 [2]: 233 mg/kg; Activity [7]: 2; Activity [14]: 0; selectivity ratio [18]: 2.1; TD50 [19]: > 250 mg/kg
2 | CCc1ccc(NC2=CC(=O)C(C(=O)OC)C(C)C2)cc1 (stereo not given) |  | 0 | 0 |  |  | 0 |  |  | 0 |  |  | <=100 mg kg-1 |  | Activity [7]: 2; Activity [20]: 0
3 | COC(=O)C1C(=O)C=C(NNc2ccccc2)CC1C (stereo not given) | 0 |  |  |  |  |  |  |  |  | 0 |  | >100 mg/kg | 0 | Activity [21]: 0; Activity [22]: 1; Activity [23]: 0
4 | CC1CC(NCCc2ccccc2)=CC(=O)C1C(=O)NCCc1ccccc1 (stereo not given) | 0 |  |  |  |  |  |  |  |  | 0 | 0 | >100 mg/kg | 0 | Activity [21]: 0; Activity [22]: 1
5 | COC(=O)C1C(O)=C/C(=N\Cc2ccccc2)CC1(C)C (stereo not given) | 0 |  |  | 0 | 1 |  | 0.5 | 1 |  | 0 | 0 | >100 mg/kg |  | ED50 [1]: 132 mg/kg; TD50 [24]: > 500 mg/kg; Activity [25]: 1; selectivity ratio [18]: 3.8
6 | COC(=O)C1C(O)=C/C(=N\CCc2ccccc2)CC1(C)C (stereo not given) | 0 | 0 | 0 | 0 | 1 | 0 |  |  | 0 | 0 | 0 | <=100 mg kg-1 |  | Activity [26]: 1; Activity [14]: 0; Activity [25]: 1
7 | COC(=O)C1C(=O)C=C(Nc2cc(OC)ccc2OC)CC1C (stereo not given) | 0 | 0 | 0 | 0 | 1 | 0 |  |  | 0 | 0 | 0 | <=100 mg kg-1 | 0 | Activity [26]: 1; Activity [14]: 0
8 | NC(=O)N1c2ccccc2C=Cc2ccccc21 [CARBAMAZEPINE] |  |  |  |  |  |  | 0.25 | 0.25 |  |  |  |  |  | ED50 [1]: 8.8 mg/kg
9 | O=C1CN=C(c2ccccc2Cl)c2cc([N+](=O)[O-])ccc2N1 [CLONAZEPAM] |  |  |  |  |  |  |  |  |  |  |  |  |  | ED50 (Rattus norvegicus [27]): 0.7 mg/kg
10 | CCC1(c2ccccc2)C(=O)NC(=O)NC1=O [PHENOBARBITAL] |  |  |  |  |  |  |  |  |  |  |  |  |  | Dose [28]: 3 mg/kg; ED50 [29]: 18 mg/kg; TD50 [30]: 92 mg/kg; TPE [31]: 1; TPE [32]: 1; Average seizure score (Rattus norvegicus [33]): 2.7; Average seizure score (Rattus norvegicus [34]): 1.7; Average seizure score (Rattus norvegicus [35]): 5; Average seizure score (Rattus norvegicus [36]): 1.3; Reduction (Rattus norvegicus [37]): 0%; Reduction (Rattus norvegicus [38]): 47%; Reduction (Rattus norvegicus [39]): 68%; Reduction (Rattus norvegicus [40]): 70%; Reduction (Rattus norvegicus [41]): 74%
11 | O=C1NC(=O)C(c2ccccc2)(c2ccccc2)N1 [PHENYTOIN] |  |  |  |  |  |  | 2 | 2 |  |  |  |  |  | ED50 (Rattus norvegicus [42]): > 100 mg/kg; TD50 [19]: > 3000 mg/kg
